Source: ChEMBL document CHEMBL1128286, “Lipophilic, acid-stable, adenosine deaminase-activated anti-HIV prodrugs for central nervous system delivery. 2. 6-Halo and 6-alkoxy prodrugs of 2'-beta-fluoro-2',3'-dideoxyinosine” (J Med Chem, 1995)
One block for each molecule: values may come before it.

What was measured:
PBMC [1] = assay: % protection was determined as the percent reduction in HIV p24 Gag protein production using PHA/PBM system at 40 uM concentration.; type: functional, Homo sapiens
Summary of the method: (§1)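 PBMs from an HIV-seronegative donor, PHA-stimulated 3 days before drug addition, preincubated 2 h with compound, then infected with 250 TCID50 HIV-1 ERS104pre. Cultured at 37 °C in complete medium (15% FCS) with rIL-2. Day-8 supernatant p24 Gag measured by RIA; % protection is the reduction versus infected untreated controls. Quadruplicate.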

PBMC [2] = assay: % protection was determined as the percent reduction in HIV p24 Gag protein production using PHA/PBM system at 80 uM concentration.; type: functional, Homo sapiens; summary of the method: as §1
PBMC [3] = assay: % protection was determined as the percent reduction in HIV p24 Gag protein production using PHA/PBM system at 5 uM concentration.; type: functional, Homo sapiens; summary of the method: as §1
PBMC [4] = assay: Anti-HIV activity measured as the ability to inhibit HIV -1 p24 Gag protein production, using PHA/PBM system.; type: functional, cell-based; conditions: Homo sapiens; summary of the method: as §1
PBMC [5] = assay: % protection was determined as the percent reduction in HIV p24 Gag protein production using PHA/PBM system at 10 uM concentration.; type: functional, Homo sapiens; summary of the method: as §1
PBMC [6] = assay: % protection was determined as the percent reduction in HIV p24 Gag protein production using PHA/PBM system at 20 uM concentration.; type: functional, Homo sapiens; summary of the method: as §1
PBMC [7] = assay: % protection was determined as the percent reduction in HIV p24 Gag protein production sing PHA/PBM system at 80 uM concentration.; type: functional, Homo sapiens; summary of the method: as §1
[8] = Half-life time was determined; type: ADME
[9] = target: T1, Adenosine deaminase (Bos taurus) (UniProt P56658); assay: Relative Adenosine deaminase hydrolysis rate was determined in vitro by appearance of the F-ddI […] on isolated enzyme
T1 sequence (whole entry): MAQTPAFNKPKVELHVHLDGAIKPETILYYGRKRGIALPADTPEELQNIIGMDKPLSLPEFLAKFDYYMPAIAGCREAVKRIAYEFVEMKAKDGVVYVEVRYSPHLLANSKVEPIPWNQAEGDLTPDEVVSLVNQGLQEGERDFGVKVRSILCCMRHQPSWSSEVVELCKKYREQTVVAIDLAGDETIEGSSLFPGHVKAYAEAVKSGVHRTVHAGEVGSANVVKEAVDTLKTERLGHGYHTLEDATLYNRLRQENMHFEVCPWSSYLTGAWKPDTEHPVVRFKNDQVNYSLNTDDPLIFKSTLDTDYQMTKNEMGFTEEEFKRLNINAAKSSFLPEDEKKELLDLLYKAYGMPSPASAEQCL
Summary of the method: (§2)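 Calf intestinal mucosa ADA, 0.05–1.0 unit, incubated with 50 µM substrate in pH 7.4, 0.01 M phosphate buffer at 37 °C. Timed aliquots quenched with water plus dCF and heated 1 min at 95 °C. Substrate loss and F-ddI formation followed by HPLC and fitted as exponential decay or association. Rate per unit ADA normalized to F-ddA.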

[10] = target: T1, Adenosine deaminase (Bos taurus); assay: Relative Adenosine deaminase hydrolysis rate was determined in vitro by disappearance of the substrate […] on isolated enzyme; summary of the method: as §2
[11] = Partition coefficient (logP); type: physicochemical; conditions: octanol/water
Summary of the method: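 Octanol/pH 7.0 buffer partition coefficient measured by microscale shake-flask, with HPLC quantification of both phases. Run in triplicate; mean ± SD of three determinations.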

[12] = Half life period was determined, at pH 1.0; type: ADME
Summary of the method: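 Nucleoside (1.0 mM aqueous stock, diluted 1:20) incubated in pH 1.0 HCl/KCl buffer at 37 °C. Timed aliquots diluted into pH 7.4 phosphate buffer and quantified by isocratic C18 HPLC (15% CH3CN in pH 7.0, 0.01 M phosphate). Data fitted to first-order exponential decay or association.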

half-life [8]: 29.6 h
Activity [9]: 0.64
Activity [10]: 0.63
logP [11]: 0.245
Compound: COc1ncnc2c1ncn2C1OC(CO)CC1F (stereo unspecified)
Protection (PBMC [1]): 75%
Protection (PBMC [2]): 92%
Protection (PBMC [3]): 18%
IC50 (PBMC [4]): 20 µM
Protection (PBMC [5]): 35%
Protection (PBMC [6]): 49%

Activity [9]: 233
Activity [10]: 202
logP [11]: 0.056
half-life [12]: 0.54 h
Compound: OCC1CC(F)C(n2cnc3c(F)ncnc32)O1 (stereo unspecified)
Protection (PBMC [1]): 99%
Protection (PBMC [2]): 99%
Protection (PBMC [3]): 58%
IC50 (PBMC [4]): < 5 µM
Protection (PBMC [5]): 83%
Protection (PBMC [6]): 97%

logP [11]: 0.052
Compound: Cc1cn([C@H]2C[C@H](N=[N+]=[N-])[C@@H](CO)O2)c(=O)[nH]c1=O [ZIDOVUDINE]

half-life [8]: 20.9 h
Activity [9]: 0.21
Activity [10]: 0.28
logP [11]: 0.627
Compound: OCC1CC(F)C(n2cnc3c(I)ncnc32)O1 (stereo unspecified)
Protection (PBMC [1]): 96%
Protection (PBMC [2]): 96%
Protection (PBMC [3]): 27%
IC50 (PBMC [4]): 10.4 µM
Protection (PBMC [5]): 45%
Protection (PBMC [6]): 81%

Further lines, the molecule ahead of its results:

Compound: OCC1CC(F)C(n2cnc3c(O)ncnc32)O1 (stereo unspecified)
Protection (PBMC [1]): 97%
Protection (PBMC [2]): 98%
Protection (PBMC [3]): 54%
IC50 (PBMC [4]): < 5 µM
Protection (PBMC [5]): 61%
Protection (PBMC [6]): 89%

Compound: OCC1CC(F)C(n2cnc3c(Cl)ncnc32)O1 (stereo unspecified)
Protection (PBMC [7]): 98%
Protection (PBMC [1]): 97%
half-life [8]: 91.7 h
Activity [9]: 1.6
Activity [10]: 2
Protection (PBMC [3]): 40%
IC50 (PBMC [4]): 5.9 µM
Protection (PBMC [5]): 70%
Protection (PBMC [6]): 92%

Compound: O=c1[nH]cnc2c1ncn2[C@H]1CC[C@@H](CO)O1 [DIDANOSINE]
Protection (PBMC [1]): 98%
Protection (PBMC [2]): 98%
Protection (PBMC [3]): 97%
IC50 (PBMC [4]): < 5 µM
Protection (PBMC [5]): 96%
Protection (PBMC [6]): 98%

Compound: OCC1CC(F)C(n2cnc3c(Br)ncnc32)O1 (stereo unspecified)
Protection (PBMC [1]): 97%
Protection (PBMC [2]): 99%
half-life [8]: 48.5 h
Activity [9]: 1.5
Activity [10]: 1.7
logP [11]: 0.443
Protection (PBMC [3]): 31%
IC50 (PBMC [4]): 6.5 µM
Protection (PBMC [5]): 71%
Protection (PBMC [6]): 90%

Compound: CCOc1ncnc2c1ncn2C1OC(CO)CC1F (stereo unspecified)
Protection (PBMC [1]): 79%
Protection (PBMC [2]): 93%
half-life [8]: 29.2 h
Activity [10]: 0.008
logP [11]: 0.803
Protection (PBMC [3]): 32%
IC50 (PBMC [4]): 14.1 µM
Protection (PBMC [5]): 39%
Protection (PBMC [6]): 58%
